Data: ChEMBL document CHEMBL4513216, “Probing the Open Global Health Chemical Diversity Library for Multistage-Active Starting Points for Next-Generation Antimalarials” (ACS Infect Dis, 2020)

Experiment: Toxicity liver stage against HepG2, at 10uM
Format: cell-based
Set-up: test concentration 10 uM, cell line HepG2-A16-CD81EGFP
Settings: human, HepG2-A16-CD81EGFP cells; read-out: INHIBITION
Summary of the method: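 Uninfected HepG2-A16-CD81EGFP cells, 3 × 10^3 per well, 1536-well, plated on prespotted compound at 10 μM final, parasite-free screening media added to match infected plates; puromycin 10 μM positive, DMSO 0.5% negative; run in parallel with 48 h PbLuc assay at 37 °C, 5% CO2; viability by CellTiter-Glo luminescence, normalized to controls.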

SMILES	cytotoxicity at 10 µM
O=C1CCCN1c1cccc(CNCc2cc(F)ccc2F)c1	15.8%
COc1c(C2CC(=O)Nc3[nH]ncc32)cc2c(c1OC)OCO2 (configuration not stated)	3.66%
c1cncc(NCCNC2CCSC2)c1 (configuration not stated)	-3.22%
Cc1nc[nH]c1-c1nccn1CCN(C)S(C)(=O)=O	-6.03%
COCCN(Cc1ccccn1)C(=O)C1CCCCCN1C (configuration not stated)	6.32%
CNc1cc(N2CCCC2CNCc2c[nH]nc2C(C)(C)C)ncn1 (configuration not stated)	7.91%
CN(C)c1ccccc1CN1CCC(N2CCCC2=O)CC1	5.02%
CCOc1ccc(CC(=O)N2CCCC(n3nc(C)nc3C)C2)cc1 (configuration not stated)	-3.18%
CC(CN1CCOCC1)NC(=O)c1cccc2cn[nH]c12 (configuration not stated)	-7.18%
Cn1cnc2c1C(COCC1CC1)CN(Cc1ccc3c(c1)OCO3)C2 (configuration not stated)	-12%
CCCn1cnc2c1CN(S(=O)(=O)Cc1ccccc1)[C@H](C(=O)OC)C2	-4.84%
O=C(Cc1ccc(F)cc1)N1CCn2c(Cn3cncn3)cnc2C1	-67.3%
O=C(O)c1cc(-c2ccn(CC3CC3)n2)n2ccccc12	13.2%
Clc1ccccc1-c1nnc(CNCCn2cccn2)o1	1.4%
COc1nccnc1N1CCC2(CCCN(C(C)C)C2=O)C1 (configuration not stated)	2.57%
CCC(NC(=O)c1ccc(OC)nn1)c1nc(C(F)(F)F)cs1 (configuration not stated)	-3.41%
CCC1CCCCN1Cc1ncc(C(C)(C)C)o1 (configuration not stated)	-3.48%
CC(Cc1ccco1)NS(=O)(=O)N1CCCCC1 (configuration not stated)	-0.867%
Cc1cc(CN2C[C@@H]3COC[C@]3(CNC(=O)N3CCCC3)C2)no1	-77.5%
CCCN1CCN(Cc2nccn2CC)C(C)C1 (configuration not stated)	8.14%
CCSc1ncc(CN2CC[C@@](O)(COC)C(C)(C)C2)cn1	-4.05%
CC(C)=CCC1(CO)CCCN(S(C)(=O)=O)C1 (configuration not stated)	-5.13%
CNCc1n[nH]c(=O)n1-c1ccccc1Oc1ccccc1	-4.88%

SMILES	cytotoxicity at 10 µM
c1cnn(CC2CCCN2c2ncnc3sccc23)c1 (configuration not stated)	38.1%
CCN(C)c1ncnc2c1CCN(C(=O)N1CCCC1)CC2	-6.9%
Cc1n[nH]c(C)c1S(=O)(=O)N(C)Cc1nn(C)c(Cl)c1Cl	0.303%
Cc1cccc(O[C@H]2COCCN(C3CCOCC3)C2)n1	9.09%
OC1(CNCCc2csc(-c3ncccn3)n2)CCNC1 (configuration not stated)	-8.44%
Cn1ccnc1CN1CCCN(Cc2noc(C3CC3)n2)CC1	-3.33%
Cc1cnn(C2CCCN(C(=O)CCc3cnn(C)c3)C2)c1 (configuration not stated)	-11.1%
Cc1cnc(CN2CCOC(Cn3nc(C)cc3C)C2)cn1 (configuration not stated)	-2.81%
Cc1csc([C@H]2C[C@@H]3CCN(C(=O)c4ccnnc4)C[C@H]3O2)n1	-1.95%
Cc1cccnc1[C@]1(O)CC[C@H]2CN(Cc3cccc(Cl)c3Cl)C[C@H]21	-5.86%
Cc1cc(N2CCN(C(=O)c3cccnc3)CC2)nc(C)n1	4.28%
CCn1cnc2c(cnn2-c2cccc(C)c2C)c1=O	-17.9%
CCc1ncc(C(=O)N2CCCN(C3CCCCC3)CC2)cn1	-5.1%
NC(=O)CCN1CCc2onc(-c3ccccc3F)c2C1	5.21%
CCCS(=O)(=O)N1CCCC(CCC(=O)N(C)CCc2ccccn2)C1 (configuration not stated)	5.02%
Cc1nn(CCNS(=O)(=O)NCc2ccccc2)c(C)c1Cl	-6.49%
Cc1nn(C)c(C)c1OCC(=O)N1CCCC1	-10.9%
CC(C)c1cc(NCC2(Cn3cccn3)CC2)nc(N)n1	3.19%
Cn1c(CCNc2nccnc2C#N)nc2ccc(F)cc21	-6.92%
COc1ccc(C(=O)C2CCCN(CCCn3cccn3)C2)c(OC)c1 (configuration not stated)	-12.2%
CC(=O)c1ccc(S(=O)(=O)N2CCOC(Cn3ccnc3)C2)cc1 (configuration not stated)	6.58%
CC(C)NCC1OCCc2cn(C)nc21 (configuration not stated)	9.91%
Cn1cc(CN2CCC3(CCCCN3S(C)(=O)=O)CC2)cn1	-76.9%

SMILES	cytotoxicity at 10 µM
CN1CCC(Cc2cncc(-c3ccccc3C(=O)O)n2)C1 (configuration not stated)	-7.19%
Cc1cccc(CN2CCc3c(nc(N4CCC(C)CC4)[nH]c3=O)C2)n1	-1.75%
CS(=O)(=O)c1ccc2c(c1)N(C(=O)Cc1cccc(F)c1)CCC2	14.9%
CCc1ccc(C(=O)N2CCCC3(CCCC(=O)N3C)C2)cc1 (configuration not stated)	-5.72%
O=C(NCCNc1cnccn1)N1CCN(Cc2cccnc2)CC1	4.07%
COc1ccc(C(=O)Nc2ccccc2-c2ccc(=O)n(C)n2)cc1	2.11%
Cc1ccoc1C(=O)N1CC[C@H]2OCC[C@@]2(COCc2ccncc2)C1	5.71%
Cn1ccnc1CN1CCC2(CC(=O)N(c3ccc4c(c3)OCO4)C2)C1 (configuration not stated)	-79.8%
N#Cc1ccc(C(=O)NCCCNc2ccc(C(F)(F)F)cn2)cc1	-4.53%
O=C(O)c1cc(-c2cccnc2)cc(S(=O)(=O)N2CCCCCC2)c1	-2.88%
CCc1csc(CCNC(=O)CC2CCN(C(C)C)CC2)n1	6.62%
O=C(COC1CCCC1)N1CCCC1c1noc(C2CC2)n1 (configuration not stated)	11%
CN(C(=O)CN1CCOC(Cn2cccn2)C1)c1nccs1 (configuration not stated)	-14.2%
Cc1cc(N(Cc2ccccn2)C2CC2)n2nc(C(F)(F)F)nc2n1	-5.83%
CCOc1ncccc1NC(=O)NCC(O)c1ccccc1OC (configuration not stated)	-8.36%
CC(=O)N1CC(=O)N(c2ccccc2)CC12CCN(Cc1nccs1)C2 (configuration not stated)	-2.23%
O=C(N1CCCC1)N1CCC2(CCCN(CCOc3ccccc3)C2)C1 (configuration not stated)	11.3%
COCCN1CCN(Cc2ccncc2)c2ncccc2C1	-70.9%
O=C(CCn1ccnc1)N1CCC(c2nnc(-c3ccccn3)o2)CC1	3.29%
COc1ccccc1C(=O)C1CCCN(c2cc(C#N)ccn2)C1 (configuration not stated)	7.56%
OCC1(NCc2cccc(-n3cccn3)c2)CCOCC1	-139%
CCN1CCC2(C=C(C(=O)N(C)C)c3ccccc32)CC1	-101%
O=C(c1cc[nH]n1)N1CCc2cc(Br)sc2C1	7.01%

SMILES	cytotoxicity at 10 µM
O=C(NC1CCS(=O)(=O)C1)c1ccccc1SCc1cscn1 (configuration not stated)	-1.53%
CN(C)CC(=O)NC1CC(=O)N(CCc2ccccc2)C1 (configuration not stated)	-1.73%
Cc1nc(CN2CCOCC3(CCN(c4ccccn4)C3)C2)cs1 (configuration not stated)	12.8%
Cc1nc(C(=O)N2CCc3[nH]nc(Nc4ccccc4)c3C2)co1	6.11%
CCN(C(C)=O)c1nc(CN2CCCC2Cn2cncn2)cs1 (configuration not stated)	-5.15%
c1ccc(N2CCCC(c3nc(-c4cccnn4)no3)C2)nc1 (configuration not stated)	-3.42%
NC(=O)N1CCCN(CCCSCc2ccccc2)CC1	-2.17%
Cc1cccnc1CN(C)CC1(O)CCCN(CC2CCCCC2)C1=O (configuration not stated)	-4.09%
Cc1noc(C)c1CN1CC[C@@H]2O[C@@H](COCC(C)C)CC[C@@H]21	-0.125%
Cc1nn(C)cc1C1CC(=O)Nc2c1cnn2C (configuration not stated)	2.8%
CN(C)CCOCC1CN(C(=O)c2ccccn2)Cc2ccnn2C1 (configuration not stated)	-3.55%
CNC(=O)c1nc(COc2ccc3c(c2)OCO3)no1	2.03%
COc1ccc(CNC(=O)c2ccc(Cl)cc2F)cc1C(=O)O	-1.62%
CNC(=O)N1CCCCC1c1nnc2n1CCCC2 (configuration not stated)	-6.1%
COc1nccnc1-c1cccc(-c2ccn(CC3COCCO3)n2)c1 (configuration not stated)	-3.65%
COc1cccc(NC(=O)CNc2ccc(C(=O)N(C)C)c(Cl)c2)c1	6.91%
CNC(=O)COC1COC2(CCN(Cc3cccnc3OC)CC2)C1 (configuration not stated)	7.61%
CC(=O)N1CCN(Cc2nnc(C(C)(C)C)o2)CC1	-0.549%
CN(C)C(=O)[C@H]1C[C@H]2[C@H](CCN2Cc2ccc3c(c2)OCO3)O1	2.36%
Cc1nc(C)c(S(=O)(=O)NC(=O)c2sccc2C)s1	0.25%
COCCN1CCC(c2nc3ccccc3[nH]2)CC1	0.575%
Nc1ccnc(C(=O)N2CCCC3(CCC(=O)N(C4CCCC4)C3)C2)c1 (configuration not stated)	-19.8%
CC(NC(=O)CNc1cc2c(cc1Cl)OCCO2)c1ccco1 (configuration not stated)	-1.31%

SMILES	cytotoxicity at 10 µM
COc1ccccc1C1(C(=O)N2CCCC(c3cc(C)[nH]n3)C2)CC1 (configuration not stated)	-16.7%
CNS(=O)(=O)CC(=O)N(Cc1c(F)cccc1F)C1CCCC1	-1.98%
Cc1sc(C(=O)NC(C)C)cc1S(=O)(=O)N(C)C	-7.84%
CCc1oc(C(=O)NCCNS(C)(=O)=O)cc1CN1CCCC1	5.53%
Cc1ccc(N2CCCC(NCc3cscn3)C2)nn1 (configuration not stated)	-7.2%
O[C@H]1CCN(Cc2ccoc2)[C@H]1Cc1cccnc1	2.36%
Cc1ncsc1-c1nnc(C2CCN(Cc3ccccc3F)CC2)o1	-10.2%
O=C(c1ccc[nH]1)N1CCN(C(c2ccccc2)C(F)(F)F)CC1 (configuration not stated)	8.3%
CC(C)C(=O)N1CCCC([C@@H]2C[C@H](C(F)F)n3ncnc3N2)C1 (some centres not stated)	-3.41%
CSc1ccc(C(C(=O)O)N2CCC(CO)CC2)cc1 (configuration not stated)	3.68%
CCc1noc(C(C)N2CCN(Cc3cnc(C)cn3)CC2)n1 (configuration not stated)	-8.54%
CSCC(C)(O)CNc1ncccc1C(F)(F)F (configuration not stated)	13.7%
CC(=O)N(C)Cc1ccccc1NC(=O)c1cnn(C)c1C	2.31%
COC(=O)C(O)C1CCN(CCc2ccncc2)CC1 (configuration not stated)	11.8%
COc1ccc(C(=O)N2C[C@@H](NC(=O)N(C)C)[C@H](C(C)C)C2)c(OC)n1	3.6%
CN(C)C(=O)c1n[nH]c2c1CN(CC1CCCCC1)C2	2.86%
COC[C@@]12CC[C@@H](N3CCOCC3)C[C@H]1CCN(c1ncccc1F)C2	-3.47%
O=C(Cn1cccnc1=O)NCCc1ccc2c(c1)OCCO2	4.96%
CC(=O)N1CCN2C(=O)N(Cc3ccc(F)cc3)C[C@H]2C1	-4.26%
COc1cc(C(=O)NS(=O)(=O)c2ccc(C#N)cc2)ccc1C	-6.56%
